# Screening data (PubChem BioAssay)
# IMP-1 inhibitor – inhibitors of Pseudomonas aeruginosa IMP-1 metallo-beta-lactamase; purified IMP-1, nitrocefin hydrolysis, epi-absorbance fluorescence; inhibition, % at 5.6 µM; 290,000 tested, 0.45% active;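 active = inhibition above the mean plus 3 SD of all compounds in the same screening run, cut at about 4.5% in these data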
#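 System: purified IMP-1 / Input: IMP-1 dispensed at 0.2 nM / Medium: 50 mM HEPES pH 7.1, 50 µM ZnSO4, 0.05% Brij 35 / Timing: 15 min enzyme–compound preincubation, then 25 min nitrocefin reaction, 25 °C / Technique: plate fluorescence quenching by hydrolysis product, ex 480/em 530 nm / Repeats: singlicate testing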
# Mdm2 MdmX PPI – human Mdm2/MdmX binding inhibition | AID 485346 | inhibition, % at 8 µM | O15151+Q00987 | 330,000 tested, 3% active | SaOS-2 split-luciferase Mdm2/MdmX complementation, luminescence;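 active = inhibition of at least 50% at 8 µM in the primary screen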
# Target sequence (O15151 whole entry, looked up): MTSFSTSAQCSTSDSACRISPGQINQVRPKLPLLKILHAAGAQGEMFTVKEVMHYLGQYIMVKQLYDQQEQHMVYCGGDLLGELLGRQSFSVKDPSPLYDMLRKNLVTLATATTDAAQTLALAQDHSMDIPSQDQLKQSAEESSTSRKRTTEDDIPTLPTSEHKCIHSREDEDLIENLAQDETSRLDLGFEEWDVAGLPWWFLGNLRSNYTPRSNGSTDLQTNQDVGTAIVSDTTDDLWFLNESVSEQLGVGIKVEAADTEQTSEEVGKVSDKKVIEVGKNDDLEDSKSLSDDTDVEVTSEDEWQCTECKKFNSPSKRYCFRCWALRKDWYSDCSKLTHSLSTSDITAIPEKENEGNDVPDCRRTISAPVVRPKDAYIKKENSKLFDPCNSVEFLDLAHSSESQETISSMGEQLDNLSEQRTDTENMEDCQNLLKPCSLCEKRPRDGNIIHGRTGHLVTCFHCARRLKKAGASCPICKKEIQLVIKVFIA
# Target sequence (Q00987 whole entry, looked up): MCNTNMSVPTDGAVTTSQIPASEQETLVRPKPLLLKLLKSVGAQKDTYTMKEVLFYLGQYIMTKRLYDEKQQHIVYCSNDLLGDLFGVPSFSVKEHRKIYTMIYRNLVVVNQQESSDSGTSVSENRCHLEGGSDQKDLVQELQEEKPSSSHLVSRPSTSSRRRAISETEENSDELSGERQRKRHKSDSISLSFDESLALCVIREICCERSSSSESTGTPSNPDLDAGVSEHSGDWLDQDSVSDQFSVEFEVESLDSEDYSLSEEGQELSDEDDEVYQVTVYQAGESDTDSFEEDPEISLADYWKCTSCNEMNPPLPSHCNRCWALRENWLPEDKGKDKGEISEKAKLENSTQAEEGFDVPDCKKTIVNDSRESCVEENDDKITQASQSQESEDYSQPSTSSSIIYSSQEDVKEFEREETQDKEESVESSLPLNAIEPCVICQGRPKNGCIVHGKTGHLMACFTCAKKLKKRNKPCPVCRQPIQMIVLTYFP
# 697 NFkB inh – inhibitors of the PMA/ionomycin-induced NF-kB reporter in 697 B cells | 697 B-cell NF-kB luciferase reporter, 16 h | inhibition, % at 4 µM | 330,000 tested, 0.33% active; in the data active = inhibition above about 35%
# VIM-2 inhibitor – inhibitors of Pseudomonas aeruginosa VIM-2 metallo-beta-lactamase; AID 1527; inhibition, % at 5.6 µM; purified VIM-2, nitrocefin hydrolysis, epi-absorbance fluorescence; 290,000 tested, 0.89% active;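 active = inhibition above the mean of all tested compounds plus 3 SD, cutoff set per screening run, cut at about 7.5% in these data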;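 also: red hydrolysis product quenches plate fluorescence so inhibitors raise well fluorescence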
# aSyn UTR inh – 5' untranslated region of α-synuclein, MLPCN primary screen. AID 1813. alpha-synuclein 5'UTR reporter, inhibitor activity. inhibition, % (tested at 7.5 µM). 300,000 tested, 0.82% active; in the data active = inhibition above about 60%;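 also: H4 neuroglioblastoma cells stably carrying SNCA 5'UTR luciferase fusion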
# Jurkat NFkB inh – lowers PMA/ionomycin-induced NF-kB signal in Jurkat cells; PMA/ionomycin-induced NF-kB luciferase reporter, luminescence; inhibition, % at 4 µM; 330,000 tested, 0.53% active; in the data active = inhibition above about 50%
# Mdm2-MdmX conf – confirmation of human Mdm2/MdmX interaction inhibitors; AID 489028; shares compounds with Mdm2 MdmX PPI; inhibition, % at 8 µM; Mdm2-MdmX binding, luminescent assay; 10,000 tested, 55% active; in the data active = inhibition above about 40%
# Full FLuc ctr – full-length luciferase inhibition in Mdm2/MdmX counter-screen; SaOS-2 full-length luciferase counterscreen, luminescence; shares compounds with Mdm2 MdmX PPI; inhibition, % at 8 µM; 6,200 tested, 77% active;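 active = mean inhibition at 8 µM reaching about 37%, which flags the compound as non-specific, limit read from the data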;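 also: p53-null SaOS-2 cells with luciferase driven by a doxycycline-inducible promoter; compound on cells about two nights before reading with doxycycline added after day one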
# A number is an active result; n = inactive; u = inconclusive; x = no result shown. Rows were chosen to be rich in hits. Some 4.7% of all compounds tested hit in one or more screens of this group.
SMILES,IMP-1 inhibitor,Mdm2 MdmX PPI,697 NFkB inh,VIM-2 inhibitor,aSyn UTR inh,Jurkat NFkB inh,Mdm2-MdmX conf,others
CCc1ccccc1OCC(=O)NCC1COc2ccccc2O1 (configuration not stated),x,n,n,x,x,n,x,
CC1CN(C(=O)c2ccc(OC3CCN(Cc4ccccn4)CC3)cc2)CCN1C (configuration not stated),n,n,n,n,n,n,x,
COc1cccc(NC(=O)CSc2nc3ccccc3nc2N2CCCC2)c1,n,63.8,n,n,n,n,n,
Cc1nc2c(cc1NC(=O)C(C)(C)C)nc(C)n2Cc1ccccc1,n,n,n,n,n,n,x,
O=C(Cn1cnc2sc(-c3ccccc3)cc2c1=O)NCc1ccco1,n,n,n,n,x,n,x,
Cc1ccc(N(C)C2=NC(=O)CS2)cc1Cl,n,n,n,n,n,n,x,
O=C(CCc1nc2ccccc2c(=O)[nH]1)N1CCN(S(=O)(=O)c2ccc(Cl)c(C(F)(F)F)c2)CC1,x,n,n,x,n,n,x,
C/C(CCC12CC3CC(CC(C3)C1)C2)=N\NC(N)=S,n,n,n,n,n,n,x,
O=C(Nc1ccc(N2CCCCC2)cc1)c1ccccc1,n,n,n,n,n,n,x,
CCCCOc1ccc(/C=C/C(=O)OCC(=O)N2CC(=O)Nc3ccccc32)cc1OCC,n,n,n,n,n,n,x,
CN(Cc1ccccc1)c1nc(-c2ccc([N+](=O)[O-])cc2)nc2ccccc12,n,n,n,n,n,n,x,
Cc1c(C(=O)OCC(=O)Nc2ccc(S(N)(=O)=O)cc2)oc2c1ccc1ccccc12,n,52,n,n,n,n,n,
CCOc1cc(/C=N/Nc2nc3ccccc3[nH]2)cc(Br)c1OCC(=O)N(C)C,n,n,n,n,n,n,x,
Cc1ccc(NC(=O)/C(C#N)=C/c2cn(CC(=O)NCc3ccco3)c3ccccc23)cc1C,n,68,n,n,n,n,50,Full FLuc ctr=75
COc1ccc(Br)cc1/C=N/NC(=O)c1ccc2nc[nH]c2c1,n,n,n,n,n,n,x,
CC1=NOC(=O)/C1=C\c1ccc(-c2ccc(Cl)cc2Cl)o1,n,64,n,n,n,n,n,
CCOc1ccc(CCN2C(=O)C(=O)N([C@H](CCCN(C)Cc3ccccc3)CNCc3ccccc3)C[C@@H]2C(C)C)cc1,x,66,n,x,n,n,56,Full FLuc ctr=58
COc1cccc(NC(=O)CSc2nc3c(sc4ccccc43)c(=O)n2CCCN2CCCC2)c1,n,88.9,n,n,n,n,n,
CC(=O)c1sc(NC(=O)CCS(=O)(=O)c2ccc(Cl)cc2)nc1C,x,51,n,x,n,n,52,Full FLuc ctr=69
CCOc1ccccc1C1C2=C(COC2=O)Nc2cc3c(cc21)OCO3 (configuration not stated),n,69,n,n,117,n,57,Full FLuc ctr=65
CC(=O)N1CCCc2cc(S(=O)(=O)N3CCCC3)ccc21,n,n,n,n,n,n,x,
O=C(CCN1C(=O)/C(=C/c2ccccc2)SC1=S)NC1CCS(=O)(=O)C1 (configuration not stated),n,n,n,n,n,n,x,
COc1cccc(-c2sc3ccccc3c2-c2ccc(OCCN3CCCC3)cc2)c1,x,100,n,x,x,n,n,
Cc1ccc(NC(=O)COC(=O)CCc2c[nH]c3ccccc23)c(C)c1,x,n,n,x,x,n,x,
COc1cc(/C=C(\NC(=O)c2ccccc2)C(=O)NC(C(=O)O)c2ccccc2)cc(OC)c1OC (configuration not stated),n,n,n,n,n,n,x,
SMILES,IMP-1 inhibitor,Mdm2 MdmX PPI,697 NFkB inh,VIM-2 inhibitor,aSyn UTR inh,Jurkat NFkB inh,Mdm2-MdmX conf,others
Nc1ncnc(NCc2ccc(F)cc2)c1[N+](=O)[O-],n,69,n,n,n,n,62,Full FLuc ctr=n
O=C(Nc1nc(-c2ccccn2)cs1)C1COc2ccccc2O1 (configuration not stated),n,65,n,n,x,n,71,Full FLuc ctr=56
CC1(OC(=O)c2cccs2)C(=O)C=C2C=C(c3ccc(C#N)cc3)OC=C2C1=O (configuration not stated),x,n,n,x,n,n,x,
COc1ccc2[nH]c3c(=S)nc[nH]c3c2c1,n,n,n,n,n,n,x,
CCOC(=O)c1c(NC(=S)NC(=O)c2cnn(CC)c2)sc2c1CCC(C)C2 (configuration not stated),n,54,n,n,n,n,n,
COc1cccc(CNC(=O)c2ccc(C)c(NC3=NC4CS(=O)(=O)CC4S3)c2)c1 (configuration not stated),n,n,n,n,n,n,x,
O=C1CN(C(=O)NCC(=O)N2CCCC2)c2ccccc2N1,n,n,n,n,n,n,x,
COc1ccc(N2CCN(C(=O)CNC(=O)c3ccco3)CC2)cc1,n,n,n,n,n,n,x,
C=CCn1c(SCC(=O)Nc2ccc(-c3nc4ccc(C)cc4s3)cc2)nnc1-c1ccncc1,n,n,n,n,n,n,x,
ClCc1nc2ccccc2c2ccccc12,n,51.7,n,n,n,n,n,
CCOc1ccc(Nc2oc(-c3ccco3)nc2C#N)cc1,n,n,n,n,n,n,x,
Cc1cc(Nc2nc3ccccc3nc2Cl)n(-c2ccc([N+](=O)[O-])cc2)n1,n,95.9,n,n,n,n,48.9,Full FLuc ctr=51.5
c1ccc(OCCOCCN2CCN(C(c3ccccc3)c3ccccc3)CC2)cc1,n,52,n,n,n,n,n,
O=C(COc1ccc(Cl)cc1)NCc1n[nH]c(=O)c2ccccc12,x,n,n,x,n,n,x,
CCN1CCN(c2ccc(S(=O)(=O)N3CCCCC3)cc2NC(=O)c2ccc([N+](=O)[O-])s2)CC1,x,71,n,x,n,n,59,Full FLuc ctr=82
O=C1C(=O)c2c(C(=O)c3ccccc3)coc2-c2ccccc21,n,100,n,n,n,n,n,
O=C(CCl)Nc1ccc(-c2ccccc2)cc1,n,96,n,n,n,n,99,Full FLuc ctr=50
O=C1N/C(=C/c2ccc(Br)s2)C(=O)N1c1ccccc1,n,51,n,n,n,n,n,
O=C(/C=C/c1ccccc1)NC(NC(=S)Nc1ccc(Cl)cc1Cl)C(Cl)(Cl)Cl (configuration not stated),n,95,n,n,n,n,92,Full FLuc ctr=n
Brc1ccccc1C1=Nn2c(nnc2-c2ccccc2)SC1,n,n,n,n,u,n,x,
CCOc1c(OC)cccc1C1CC(=O)Nc2cc(OC)c(OC)cc21 (configuration not stated),n,n,n,n,n,n,x,
Fc1ccc(Nc2nc(N3CCOCC3)c3ccccc3n2)cc1,x,52,n,x,n,n,n,
O=C(NC(NC(=S)Nc1c(Cl)cc(Cl)cc1Cl)C(Cl)(Cl)Cl)OCc1ccccc1 (configuration not stated),n,86,n,n,n,n,57,Full FLuc ctr=56
Cc1ccc(C(=O)n2c(=S)nc3ccccn32)cc1,n,x,x,n,n,x,x,
Cc1nc([N+](=O)[O-])c(Br)n1CC(=O)c1ccc(Br)cc1,n,63.2,n,n,n,n,n,
O=S(=O)(Nc1cccc2ccccc12)c1cccc2nonc12,n,n,n,n,n,n,x,
